Measurements pooled from the literature.
Each line is one published result; the experiments were not run side by side.
Target: Prostaglandin G/H synthase 2 (PTGS2, Homo sapiens, UniProt P35354)
Observed: enzyme activity
Mode: inhibitor
Residues used in one study (P35354 18-604): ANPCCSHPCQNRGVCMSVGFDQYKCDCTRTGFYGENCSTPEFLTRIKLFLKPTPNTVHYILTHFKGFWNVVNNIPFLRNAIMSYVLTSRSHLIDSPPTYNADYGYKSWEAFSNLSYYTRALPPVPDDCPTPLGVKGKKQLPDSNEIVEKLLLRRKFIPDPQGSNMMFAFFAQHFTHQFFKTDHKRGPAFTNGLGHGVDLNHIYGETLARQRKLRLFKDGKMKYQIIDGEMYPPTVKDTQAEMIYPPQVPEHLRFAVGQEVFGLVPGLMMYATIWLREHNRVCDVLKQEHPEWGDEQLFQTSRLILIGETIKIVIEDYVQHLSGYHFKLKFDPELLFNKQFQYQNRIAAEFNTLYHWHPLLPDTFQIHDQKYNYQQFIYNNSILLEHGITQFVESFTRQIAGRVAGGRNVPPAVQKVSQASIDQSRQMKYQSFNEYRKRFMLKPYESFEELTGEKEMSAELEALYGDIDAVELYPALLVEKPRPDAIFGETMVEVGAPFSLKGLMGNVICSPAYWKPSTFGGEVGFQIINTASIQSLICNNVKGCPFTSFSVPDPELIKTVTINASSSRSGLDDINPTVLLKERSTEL

Compound	method	tested at	endpoint	value
Clc1ccc2c(C3CCN(CCc4c[nH]c5ccccc45)CC3)c[nH]c2c1	–	10 µM	inhibition	79%
COCc1c(-c2cc3cc(C)cc(OC)c3s2)c2c(N)ncnn2c1CN1CCNC(=O)C1	–	10 µM	inhibition	6%
c1ccc(C(NCCNC(c2ccccc2)c2ccccc2)c2ccccc2)cc1	–	10 µM	inhibition	0%
O=C(Nc1cccnn1)N1CCN([C@@H]2CCOc3cc(C(F)(F)F)ccc32)CC1	–	20 µM	inhibition	-2%
COc1ccc(-c2ccc(N)cc2-c2nc3ccccc3s2)cc1	absorbance	10 µM	inhibition	10.3%
C[C@H](C(=O)N[C@H]1COc2ccccc2[C@@H]1S(C)(=O)=O)c1ccc(F)cc1	–	10 µM	inhibition	-27%
NS(=O)(=O)c1ccc(-c2ncccc2-c2nc3ccccc3s2)cc1	absorbance	10 µM	inhibition	88.5%
Nc1ncc(-c2nc(N3CCOCC3)nc(N3CCOCC3)n2)c(C(F)F)n1	–	10 µM	remaining activity	99%
Cc1ccc(-c2nc3ccccc3s2)c(-c2ccc(S(C)(=O)=O)cc2)c1	absorbance	10 µM	inhibition	72%
Cc1ncc(C)n2nc(/C=C/c3nc(N4CCCC4)cc(N4CCOCC4)n3)nc12	–	10 µM	inhibition	0%
